The record followed here is ChEMBL document CHEMBL1123238, “Binding requirements of phenolic phenylethylamines in the benzonorbornene skeleton at the active site of phenylethanolamine N-methyltransferase” (J Med Chem, 1986).

For data set [1], the target named is T1, Phenylethanolamine N-methyltransferase (Bos taurus, UniProt P10938).
T1 sequence (P10938 whole entry): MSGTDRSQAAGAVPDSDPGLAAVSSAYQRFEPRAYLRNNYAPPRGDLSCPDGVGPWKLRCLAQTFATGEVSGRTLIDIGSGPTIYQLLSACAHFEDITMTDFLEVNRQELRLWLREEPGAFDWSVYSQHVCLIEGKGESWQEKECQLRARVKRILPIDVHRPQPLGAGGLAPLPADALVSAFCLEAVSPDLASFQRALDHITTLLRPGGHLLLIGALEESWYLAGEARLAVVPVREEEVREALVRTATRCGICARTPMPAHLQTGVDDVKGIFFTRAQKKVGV
As to the kind of experiment: Compound was tested in vitro inhibition of phenylethanolamine N-methyl-transferase (PNMT) activity using radiochemical assay.

Data set [2] is described as follows: Vmax of compound was measured. It is filed as ADME.
Substrate in data set [3]: N[C@@H]1CC2C[C@@H]1c1ccccc12
The data set can be described thus: (§1) Compound was tested in vitro for PNMT activity using radiochemical assay. A digest of the protocol: (§2)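 Bovine adrenal PNMT, partially purified through the isoelectric precipitation step. Compounds were tested as hydrobromide salts. Radiochemical assay used phosphate buffer at pH 8.0, unlabeled AdoMet (10 μM stock) plus [methyl-³H]AdoMet, and 30 min incubation at 37 °C. Reactions were quenched with borate at pH 10 and extracted into toluene/isoamyl alcohol (7:3), then scintillation-counted.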

Substrate in data set [4]: N[C@@H]1CC2CCC1c1ccccc12
Described as §1. A digest of the protocol: as §2

Substrate in data set [5]: N[C@@H]1CC2CC1c1cc(O)c(O)cc12
The data set is described as §1. A digest of the protocol: as §2

With `N[C@@H]1CC2C[C@@H]1c1ccccc12`, in data set [1], the affinity, expressed as Ki, was 479 µM. For the same molecule, the Vmax in data set [2] was 0.08 nM/mg/min. On to `N[C@@H]1C2CCC1c1c(O)cccc12` (stereo not given in full), for which the Ki in data set [1] came to 4000 µM. This lies in the millimolar range. Still for that read-out and setting: with `N[C@@H]1CC2CC1c1cccc(O)c12` (stereo not given in full) the figure was 10000 µM.

Consider `N[C@@H]1CC2CCC1c1ccccc12` (stereo not given in full), for which affinity in data set [1] was put at a Ki of 258 µM. Moreover, the Vmax in data set [2] stood at 0.61 nM/mg/min.

For the molecule `N[C@@H]1CC2CC1c1cc(O)ccc12` (stereo not given in full), the Ki in data set [1] turned out to be 1110 µM.

With `N[C@@H]1CC2CC1c1ccc(O)cc12` (stereo not given in full), the Ki in data set [1] turned out to be 304 µM. Compared with the last molecule, the Ki is about 3.7-fold lower.

Take `N[C@@H]1C2CCC1c1cc(O)ccc12` (stereo not given in full): in data set [1], the Ki worked out at 108 µM.

On to `N[C@@H]1CC2CC1c1cc(O)c(O)cc12` (stereo not given in full), for which the Ki in data set [1] turned out to be 487 µM. For the same molecule, the Vmax in data set [2] stood at 0.44 nM/mg/min.

Regarding `N[C@@H]1CC2CC1c1c(O)cccc12` (stereo not given in full), the affinity in data set [1] corresponds to a Ki of 3000 µM. This lies in the millimolar range.

B1: Phenylethanolamine N-methyltransferase (Bos taurus), P10938 (protein)
chain: T1 sequence (P10938 whole entry)
Regarding B1, the results for the Km in data set [3], in data set [4] and in data set [5] were 192 µM, 81 µM and 686 µM, respectively.
